According to article PMC5088049 (Pharmacogenetics and genomics, 2016):
Positions count from the first letter of the chain named.

What was measured:
Assay type in all cases: in vitro ADME
AKR1C4 Gly135Glu = target: T1, AKR1C4 Gly135Glu (Homo sapiens, UniProt P17516, G135E); test: Kinetics of EXE reduction to 17β-DHE, recombinant AKR1C4 Gly135Glu; settings: for VMAX: normalized to enzyme purity
T1 sequence (P17516 1-323 G135E): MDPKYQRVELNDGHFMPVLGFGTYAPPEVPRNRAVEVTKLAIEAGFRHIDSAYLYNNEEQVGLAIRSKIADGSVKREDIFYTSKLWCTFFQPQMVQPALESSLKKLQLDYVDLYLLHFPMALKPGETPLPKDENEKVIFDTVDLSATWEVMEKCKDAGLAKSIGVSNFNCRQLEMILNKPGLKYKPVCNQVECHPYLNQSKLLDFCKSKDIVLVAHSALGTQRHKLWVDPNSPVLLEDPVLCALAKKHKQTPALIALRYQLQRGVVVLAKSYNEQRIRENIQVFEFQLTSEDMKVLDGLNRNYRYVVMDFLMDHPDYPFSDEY

[1] = Metabolite identification, overnight incubation with pooled human liver cytosol; settings: 200 µM EXE, 18-h incubation, 7.5 µg pooled human liver cytosol, PBS pH 7.4, 37°C, NADPH regeneration system
AKR1C4 = target: T2, AKR1C4 (Homo sapiens, UniProt P17516); test: Metabolite identification, overnight incubation with recombinant AKR1C4; settings: 200 µM EXE, 18-h incubation, 1.5 µg recombinant AKR1C4
T2 sequence (P17516 1-323): T1 sequence (P17516 1-323 G135E) with E135G
Outline: (§1)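 Wildtype enzyme was His-tagged, expressed in E. coli BL21 (IPTG induction), Ni-NTA purified and dialysed against PBS. It was stopped with ice-cold acetonitrile and centrifuged. UPLC/ESI+ full scan (m/z 100–450) was followed by targeted MS/MS transitions. Retention times were matched to synthetic 17α/17β-dihydro standards.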

AKR1C3 Lys104Asn = AKR1C3 Lys104Asn (Homo sapiens, UniProt P42330, K104N); test: Kinetics of EXE reduction to 17β-DHE, recombinant AKR1C3 Lys104Asn
Sequence of AKR1C3 Lys104Asn (P42330 whole entry K104N): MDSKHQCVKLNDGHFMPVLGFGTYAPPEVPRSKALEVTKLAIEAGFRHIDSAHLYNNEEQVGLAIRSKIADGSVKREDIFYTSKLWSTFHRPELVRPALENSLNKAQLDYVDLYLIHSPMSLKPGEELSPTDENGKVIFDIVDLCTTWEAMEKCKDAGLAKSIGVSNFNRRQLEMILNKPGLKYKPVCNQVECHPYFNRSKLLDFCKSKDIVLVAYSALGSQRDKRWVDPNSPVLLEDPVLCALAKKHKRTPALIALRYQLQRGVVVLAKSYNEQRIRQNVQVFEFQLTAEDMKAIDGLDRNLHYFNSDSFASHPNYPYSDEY

AKR1C4 Ser145Cys = target: T3, AKR1C4 Ser145Cys (Homo sapiens, UniProt P17516, S145C); test: Kinetics of EXE reduction to 17β-DHE, recombinant AKR1C4 Ser145Cys
T3 sequence (P17516 1-323 S145C): T1 sequence (P17516 1-323 G135E) with E135G, S145C

AKR1C3 Pro180Ser = AKR1C3 Pro180Ser (Homo sapiens, UniProt P42330, P180S); test: Kinetics of EXE reduction to 17β-DHE, recombinant AKR1C3 Pro180Ser
Sequence of AKR1C3 Pro180Ser (P42330 whole entry P180S): as the sequence (P42330 whole entry K104N) above, with N104K, P180S counted along it

CBR1 = target: T4, CBR1 (Homo sapiens, UniProt P16152); test: Kinetics of EXE reduction to 17β-DHE, recombinant CBR1; settings: for CLINT: VMAX/KM
T4 sequence (P16152 1-277): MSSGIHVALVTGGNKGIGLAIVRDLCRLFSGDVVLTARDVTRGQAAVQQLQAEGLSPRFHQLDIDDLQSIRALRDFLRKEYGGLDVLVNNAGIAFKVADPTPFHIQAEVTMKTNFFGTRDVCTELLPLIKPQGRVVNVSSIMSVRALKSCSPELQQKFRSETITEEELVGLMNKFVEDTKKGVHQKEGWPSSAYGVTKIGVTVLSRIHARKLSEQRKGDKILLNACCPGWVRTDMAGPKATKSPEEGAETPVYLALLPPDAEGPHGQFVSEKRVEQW

AKR1C4 Leu311Val = target: T5, AKR1C4 Leu311Val (Homo sapiens, UniProt P17516, L311V); test: Kinetics of EXE reduction to 17β-DHE, recombinant AKR1C4 Leu311Val
T5 sequence (P17516 1-323 L311V): T1 sequence (P17516 1-323 G135E) with E135G, L311V

AKR1C1 = AKR1C1 (Homo sapiens, UniProt Q04828); test: Metabolite identification, overnight incubation with recombinant AKR1C1; settings: 200 µM EXE, 18-h incubation, 1.5 µg recombinant AKR1C1
Sequence of AKR1C1 (Q04828 whole entry): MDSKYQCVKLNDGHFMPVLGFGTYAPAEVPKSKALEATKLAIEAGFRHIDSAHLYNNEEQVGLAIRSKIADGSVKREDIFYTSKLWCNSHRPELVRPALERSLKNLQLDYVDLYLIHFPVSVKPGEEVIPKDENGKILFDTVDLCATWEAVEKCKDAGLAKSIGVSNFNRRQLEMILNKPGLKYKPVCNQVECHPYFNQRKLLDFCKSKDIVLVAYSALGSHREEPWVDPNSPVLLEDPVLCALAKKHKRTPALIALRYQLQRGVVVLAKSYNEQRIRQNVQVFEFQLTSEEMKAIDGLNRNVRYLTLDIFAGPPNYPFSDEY
Outline: as §1

AKR1C3 Glu77Gly = AKR1C3 Glu77Gly (Homo sapiens, UniProt P42330, E77G); test: Kinetics of EXE reduction to 17β-DHE, recombinant AKR1C3 Glu77Gly; settings: for VMAX: normalized to enzyme purity
Sequence of AKR1C3 Glu77Gly (P42330 whole entry E77G): as the sequence (P42330 whole entry K104N) above, with E77G, N104K counted along it

Molecule `C=C1C[C@@H]2[C@H](CC[C@]3(C)C(=O)CC[C@@H]23)[C@@]2(C)C=CC(=O)C=C12` [exemestane, 6-methylenandrosa-1,4-diene-3-17-dione] has a Km (AKR1C4 Gly135Glu; AKR1C4 Gly135Glu (rs11253043), 17β-DHE formation) of 311 ± 75.7 µM, a CLINT (AKR1C4 Gly135Glu; AKR1C4 Gly135Glu, VMAX/KM) of 6e-05 µL/min/mg and a VMAX (AKR1C4 Gly135Glu; AKR1C4 Gly135Glu) of 19.1 ± 4.2 picomoles·min^−1·mg^−1. For the same molecule, the VMAX (AKR1C4 Gly135Glu; AKR1C4 Gly135Glu, listed as EXE) was 19.1 ± 4.2 picomoles·min^−1·mg^−1, the “VMAX of AKR1C4 Gly135Glu relative to wildtype” value (AKR1C4 Gly135Glu; faster than wildtype AKR1C4) was 8 fold and the metabolite formed [1] was 17β-DHE although a lesser amount of 17α-DHE was detected as well. The metabolites formed (AKR1C4) was “both stereoisomers of DHE”, the Km (AKR1C3 Lys104Asn; AKR1C3 Lys104Asn (rs12387), 17β-DHE formation) was 16.8 ± 1 µM and the CLINT (AKR1C3 Lys104Asn; AKR1C3 Lys104Asn, VMAX/KM) was 0.00038 µL/min/mg. The VMAX (AKR1C3 Lys104Asn; AKR1C3 Lys104Asn, normalized to enzyme purity) was 6.4 ± 0.3 picomoles·min^−1·mg^−1, the Km (AKR1C4 Ser145Cys; AKR1C4 Ser145Cys (rs3829125), 17β-DHE formation) was 9.6 ± 2.4 µM and the CLINT (AKR1C4 Ser145Cys; AKR1C4 Ser145Cys, VMAX/KM) was 0.00061 µL/min/mg. The VMAX (AKR1C4 Ser145Cys; AKR1C4 Ser145Cys, normalized to enzyme purity) was 5.9 ± 1.1 picomoles·min^−1·mg^−1, the Km (AKR1C3 Pro180Ser; AKR1C3 Pro180Ser (rs34186955), 17β-DHE formation) was 11.2 ± 3.1 µM and the CLINT (AKR1C3 Pro180Ser; AKR1C3 Pro180Ser, VMAX/KM) was 0.00032 µL/min/mg. The VMAX (AKR1C3 Pro180Ser; AKR1C3 Pro180Ser, normalized to enzyme purity) was 3.6 ± 0.6 picomoles·min^−1·mg^−1, the “rate of EXE reduction by CBR1 relative to AKR1C2” value (CBR1; VMAX, faster than AKR1C2) was “about 11 fold” and the “rate of 17β-DHE formation by CBR1 relative to recombinant AKR1C enzymes” value (CBR1; more rapid than recombinant AKR1C enzymes) was 11 to 403 fold. The CLINT (CBR1; wildtype CBR1) was 0.0035 µL/min/mg, the CLINT (CBR1; wildtype CBR1, listed as EXE) was 0.0035 µL/min/mg and the VMAX (CBR1; wildtype CBR1, normalized to enzyme purity) was 928 ± 244 picomoles·min^−1·mg^−1. The Km (AKR1C4 Leu311Val; AKR1C4 Leu311Val (rs17134592), 17β-DHE formation) was 11.9 ± 2 µM, the CLINT (AKR1C4 Leu311Val; AKR1C4 Leu311Val, VMAX/KM) was 0.00053 µL/min/mg and the VMAX (AKR1C4 Leu311Val; AKR1C4 Leu311Val, normalized to enzyme purity) was 6.3 ± 0.8 picomoles·min^−1·mg^−1. For the same molecule, the metabolites formed (AKR1C1) was “only 17β-DHE formation”, the Km (AKR1C3 Glu77Gly; AKR1C3 Glu77Gly (rs11551177), 17β-DHE formation) was 13.9 ± 2.2 µM and the CLINT (AKR1C3 Glu77Gly; AKR1C3 Glu77Gly, VMAX/KM) was 0.00014 µL/min/mg. For the same molecule, the VMAX (AKR1C3 Glu77Gly; AKR1C3 Glu77Gly) was 1.9 ± 0.2 picomoles·min^−1·mg^−1 and the VMAX (AKR1C3 Glu77Gly; AKR1C3 Glu77Gly, listed as EXE) was 1.9 ± 0.2 picomoles·min^−1·mg^−1.
